# Legend:
# [1] = target: cGMP-specific 3',5'-cyclic phosphodiesterase (Bos taurus, UniProt Q28156); assay: Inhibitory activity against bovine PDE5 (phosphodiesterase-5).
# Phosphodiesterase = Phosphodiesterase (Bos taurus, UniProt E1BN64); assay: Inhibition of bovine aorta PDE3 (phosphodiesterase 3)
# Outline: (§1)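 Incubated 30 min at 30 °C under initial-velocity conditions (≤10-15% hydrolysis). Product separated on QAE Sephadex and counted by scintillation; final DMSO 2%.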
# [2] = target: cGMP-dependent 3',5'-cyclic phosphodiesterase (Homo sapiens, UniProt O00408); assay: Inhibition of human recombinant PDE2 (phosphodiesterase 2); outline: as §1
# cGMP-dependent 3',5'-cyclic phosphodiesterase, sequence (O00408 whole entry): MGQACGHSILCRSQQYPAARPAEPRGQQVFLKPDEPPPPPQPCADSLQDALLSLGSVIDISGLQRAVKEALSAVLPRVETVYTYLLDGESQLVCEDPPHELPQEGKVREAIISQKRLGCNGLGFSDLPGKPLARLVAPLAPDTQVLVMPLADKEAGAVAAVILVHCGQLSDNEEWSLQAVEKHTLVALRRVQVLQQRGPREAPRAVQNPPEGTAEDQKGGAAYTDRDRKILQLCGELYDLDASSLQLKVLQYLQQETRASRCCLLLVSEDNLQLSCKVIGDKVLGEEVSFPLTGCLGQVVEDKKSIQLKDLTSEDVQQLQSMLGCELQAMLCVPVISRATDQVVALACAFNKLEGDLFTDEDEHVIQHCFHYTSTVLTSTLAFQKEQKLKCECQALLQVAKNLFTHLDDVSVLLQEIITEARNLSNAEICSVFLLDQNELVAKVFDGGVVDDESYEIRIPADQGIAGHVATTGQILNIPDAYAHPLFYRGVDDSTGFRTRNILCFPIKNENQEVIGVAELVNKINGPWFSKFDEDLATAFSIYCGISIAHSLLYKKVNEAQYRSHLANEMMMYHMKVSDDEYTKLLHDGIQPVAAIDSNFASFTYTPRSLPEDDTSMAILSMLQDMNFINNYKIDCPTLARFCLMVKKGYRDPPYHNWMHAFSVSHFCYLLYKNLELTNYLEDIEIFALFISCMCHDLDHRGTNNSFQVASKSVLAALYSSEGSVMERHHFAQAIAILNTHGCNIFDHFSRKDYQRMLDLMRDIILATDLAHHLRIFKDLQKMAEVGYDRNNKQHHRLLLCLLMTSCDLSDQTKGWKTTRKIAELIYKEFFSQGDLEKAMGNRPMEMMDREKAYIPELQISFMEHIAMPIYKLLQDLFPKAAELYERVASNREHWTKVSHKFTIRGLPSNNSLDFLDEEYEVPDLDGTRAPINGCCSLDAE
# Phosphodiesterase, sequence (E1BN64 whole entry): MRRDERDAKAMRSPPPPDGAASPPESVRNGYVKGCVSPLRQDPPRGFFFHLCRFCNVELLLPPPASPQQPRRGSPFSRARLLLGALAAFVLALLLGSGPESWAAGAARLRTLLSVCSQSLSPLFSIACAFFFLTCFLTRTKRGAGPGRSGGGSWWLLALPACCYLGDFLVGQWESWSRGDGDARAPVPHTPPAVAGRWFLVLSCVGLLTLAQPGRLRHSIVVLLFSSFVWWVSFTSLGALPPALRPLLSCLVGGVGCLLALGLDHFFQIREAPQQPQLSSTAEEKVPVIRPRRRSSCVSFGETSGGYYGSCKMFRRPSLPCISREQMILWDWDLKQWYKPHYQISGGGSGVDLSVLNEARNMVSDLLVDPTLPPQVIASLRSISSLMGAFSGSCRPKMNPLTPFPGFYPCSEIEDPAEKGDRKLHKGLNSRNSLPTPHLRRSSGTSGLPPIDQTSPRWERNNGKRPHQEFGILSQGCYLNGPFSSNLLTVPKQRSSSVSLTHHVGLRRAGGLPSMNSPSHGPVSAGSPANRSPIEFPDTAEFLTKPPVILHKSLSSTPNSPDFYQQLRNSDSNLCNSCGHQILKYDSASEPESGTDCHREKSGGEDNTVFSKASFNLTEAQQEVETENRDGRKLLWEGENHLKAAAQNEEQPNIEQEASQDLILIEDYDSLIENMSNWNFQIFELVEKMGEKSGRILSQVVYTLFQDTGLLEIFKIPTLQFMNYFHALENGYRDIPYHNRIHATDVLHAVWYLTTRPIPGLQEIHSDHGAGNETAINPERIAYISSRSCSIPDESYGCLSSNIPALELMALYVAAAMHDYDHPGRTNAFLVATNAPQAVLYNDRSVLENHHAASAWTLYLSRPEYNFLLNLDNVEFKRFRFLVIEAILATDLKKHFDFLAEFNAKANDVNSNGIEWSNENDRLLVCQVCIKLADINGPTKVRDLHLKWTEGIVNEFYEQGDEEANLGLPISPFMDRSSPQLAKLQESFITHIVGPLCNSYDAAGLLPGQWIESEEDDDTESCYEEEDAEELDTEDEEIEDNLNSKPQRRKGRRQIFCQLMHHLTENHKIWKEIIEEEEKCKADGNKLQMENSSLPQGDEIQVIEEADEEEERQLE
IC50 [1] [nM],IC50 (Phosphodiesterase) [nM],IC50 [2] [nM],SMILES
,> 10000,> 10000,"COc1ccc([C@@H]2c3[nH]c4ccccc4c3Cc3c(O)n(Cc4ccccc4)c(=O)n32)cc1 [(3aR,10R)-2-Benzyl-10-(4-methoxy-phenyl)-3a,4,9,10-tetrahydro-2,9,10a-triaza-cyclopenta[b]fluorene-1,3-dione]"
7,,> 10000,"COc1ccc([C@@H]2c3[nH]c4ccccc4c3Cc3c(O)n(C4CCCCC4)c(=O)n32)cc1 [(3aR,10R)-2-Cyclohexyl-10-(4-methoxy-phenyl)-3a,4,9,10-tetrahydro-2,9,10a-triaza-cyclopenta[b]fluorene-1,3-dione]"
20,,,"COc1ccc([C@H]2c3[nH]c4ccccc4c3Cc3c(O)[nH]c(=O)n32)cc1 [(3aR,10S)-10-(4-Methoxy-phenyl)-3a,4,9,10-tetrahydro-2,9,10a-triaza-cyclopenta[b]fluorene-1,3-dione]"
,> 10000,> 10000,"CCCCn1c(O)c2n(c1=O)[C@@H](c1ccc(OC)cc1)c1[nH]c3ccccc3c1C2 [(3aR,10S)-2-Butyl-10-(4-methoxy-phenyl)-3a,4,9,10-tetrahydro-2,9,10a-triaza-cyclopenta[b]fluorene-1,3-dione]"
300,,,"CCCCn1c(O)c2n(c1=O)[C@H](c1ccncc1)c1[nH]c3ccccc3c1C2 [Cis-2-Butyl-10-pyridin-4-yl-3a,4,9,10-tetrahydro-2,9,10a-triaza-cyclopenta[b]fluorene-1,3-dione]"

# The remaining lines, values behind:
SMILES,IC50 [1] [nM],IC50 (Phosphodiesterase) [nM],IC50 [2] [nM]
COc1ccc([C@H]2c3[nH]c4ccccc4c3Cc3c(O)n(CCN4CCCC4)c(=O)n32)cc1,100,,
"CCCCn1c(O)c2n(c1=O)[C@H](c1ccoc1)c1[nH]c3ccccc3c1C2 [(3aR,10R)-2-Butyl-10-furan-3-yl-3a,4,9,10-tetrahydro-2,9,10a-triaza-cyclopenta[b]fluorene-1,3-dione]",100,,
"CCCCn1c(O)c2n(c1=O)[C@H](c1ccc(OC)cc1)c1[nH]c3ccccc3c1C2 [(3aR,10R)-2-Butyl-10-(4-methoxy-phenyl)-3a,4,9,10-tetrahydro-2,9,10a-triaza-cyclopenta[b]fluorene-1,3-dione]",,> 10000,> 10000
"COc1ccc([C@H]2c3[nH]c4ccccc4c3Cc3c(O)n(Cc4cccnc4)c(=O)n32)cc1 [(3aR,10S)-10-(4-Methoxy-phenyl)-2-pyridin-3-ylmethyl-3a,4,9,10-tetrahydro-2,9,10a-triaza-cyclopenta[b]fluorene-1,3-dione]",20,,
"CCCCn1c(O)c2n(c1=O)[C@H](c1ccsc1)c1[nH]c3ccccc3c1C2 [Cis-2-Butyl-10-thiophen-3-yl-3a,4,9,10-tetrahydro-2,9,10a-triaza-cyclopenta[b]fluorene-1,3-dione]",30,,
"COc1ccc([C@H]2c3[nH]c4ccccc4c3Cc3c(O)n(CCN(C)C)c(=O)n32)cc1 [(3aR,10S)-2-(2-Dimethylamino-ethyl)-10-(4-methoxy-phenyl)-3a,4,9,10-tetrahydro-2,9,10a-triaza-cyclopenta[b]fluorene-1,3-dione]",30,,
